Laboratory results as given in ChEMBL document CHEMBL5724801, “EUbOPEN Chemogenomics Library - Multiplex” (2024).
Where “and” joins values, the source holds several entries; their conditions need not be identical. Equal values may be shown once.

Experiments:
Type in all cases: toxicity, cell-based
U2OS = assay: Multiplex assay against U2OS; conditions: human
How it was run: (§1)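 Live cells carried four stains from seeding: Hoechst33342, BioTracker Green Microtubule Cytoskeleton Dye, MitoTracker Red and Annexin V Alexa Fluor 680. They were imaged on a CQ1 microscope at 37°C and 5% CO2 after compound addition. Using CellPathfinder machine-learning gating, cells were split into Hoechst high-intensity objects or normal cells, normal cells into healthy, pyknosed or fragmented nuclei, and pyknosed cells into mitotic or apoptotic; tubulin, mitochondrial-mass and membrane-permeability phenotypes are per cents of healthy-nucleus cells.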

Fibroblast = assay: Multiplex assay against human fibroblast; how it was run: as §1
HEK-293T = assay: Multiplex assay against HEK293T; conditions: human; how it was run: as §1
[1] = 12 h, 1 µM, compound concentration 1 uM
[2] = 12 h, 10 µM, compound concentration 10 uM
[3] = 24 h, 1 µM, compound concentration 1 uM
[4] = 24 h, 10 µM, compound concentration 10 uM
[5] = 48 h, 1 µM, compound concentration 1 uM
[6] = 48 h, 10 µM, compound concentration 10 uM

## O=C(Nc1ccccc1Cl)c1cnc2ccc(C3CCNCC3)cn12.O=C(O)C(=O)O
U2OS; [1]
  Population Apoptotic (%): 34.62% and 26.09%
  Population Fragmented Nuclei (%): 1.77% and 0.57%
  Population Healthy Nuclei (%): 86.73% and 86.21%
  Population Hoechst High Intensity Objects (%): 0%
  Population Membrane Permeable-Phenotype (%): 0.77% and 5.33%
  Population Mitochondria Different-Phenotype (%): 0% and 4%
  Population Mitotic Cells (%): 65.38% and 73.91%
  Population Normal (%): 100%
  Population Pyknosed Nuclei (%): 11.5% and 13.22%
  Population Tubulin-Different-Phenotype (%): 0.26% and 0.67%
  Total Cell Count: 452 and 174
U2OS; [2]
  Population Apoptotic (%): 36.51% and 44.74%
  Population Fragmented Nuclei (%): 2.48% and 4.95%
  Population Healthy Nuclei (%): 81.93% and 76.24%
  Population Hoechst High Intensity Objects (%): 0%
  Population Membrane Permeable-Phenotype (%): 2.42% and 7.79%
  Population Mitochondria Different-Phenotype (%): 0% and 9.09%
  Population Mitotic Cells (%): 63.49% and 55.26%
  Population Normal (%): 100%
  Population Pyknosed Nuclei (%): 15.59% and 18.81%
  Population Tubulin-Different-Phenotype (%): 5.14% and 3.25%
  Total Cell Count: 404 and 202
U2OS; [3]
  Population Apoptotic (%): 38.71% and 50%
  Population Fragmented Nuclei (%): 2.92% and 3.06%
  Population Healthy Nuclei (%): 81.98% and 83.84%
  Population Hoechst High Intensity Objects (%): 0%
  Population Membrane Permeable-Phenotype (%): 0.79% and 4.17%
  Population Mitochondria Different-Phenotype (%): 0% and 3.12%
  Population Mitotic Cells (%): 61.29% and 50%
  Population Normal (%): 100%
  Population Pyknosed Nuclei (%): 15.1% and 13.1%
  Population Tubulin-Different-Phenotype (%): 0.59% and 1.56%
  Total Cell Count: 616 and 229
U2OS; [4]
  Population Apoptotic (%): 50% and 42.31%
  Population Fragmented Nuclei (%): 3.44% and 5.18%
  Population Healthy Nuclei (%): 75.51% and 63.75%
  Population Hoechst High Intensity Objects (%): 0.2% and 0.4%
  Population Membrane Permeable-Phenotype (%): 2.14% and 8.12%
  Population Mitochondria Different-Phenotype (%): 0.8% and 10.62%
  Population Mitotic Cells (%): 50% and 57.69%
  Population Normal (%): 99.8% and 99.6%
  Population Pyknosed Nuclei (%): 21.05% and 31.08%
  Population Tubulin-Different-Phenotype (%): 4.02% and 2.5%
  Total Cell Count: 495 and 252
U2OS; [5]
  Population Apoptotic (%): 50.86% and 56.25%
  Population Fragmented Nuclei (%): 4.49% and 3.81%
  Population Healthy Nuclei (%): 84.2% and 83.11%
  Population Hoechst High Intensity Objects (%): 0% and 0.27%
  Population Membrane Permeable-Phenotype (%): 2.09% and 5.57%
  Population Mitochondria Different-Phenotype (%): 0% and 0.98%
  Population Mitotic Cells (%): 49.14% and 43.75%
  Population Normal (%): 100% and 99.73%
  Population Pyknosed Nuclei (%): 11.32% and 13.08%
  Population Tubulin-Different-Phenotype (%): 0.93% and 2.3%
  Total Cell Count: 1025 and 368
U2OS; [6]
  Population Apoptotic (%): 54.92% and 58.04%
  Population Fragmented Nuclei (%): 4.59% and 4.38%
  Population Healthy Nuclei (%): 68.57% and 60.62%
  Population Hoechst High Intensity Objects (%): 0.96% and 0%
  Population Membrane Permeable-Phenotype (%): 5.07% and 11.34%
  Population Mitochondria Different-Phenotype (%): 0.81% and 4.64%
  Population Mitotic Cells (%): 45.08% and 41.96%
  Population Normal (%): 99.04% and 100%
  Population Pyknosed Nuclei (%): 26.84% and 35%
  Population Tubulin-Different-Phenotype (%): 3.45% and 9.28%
  Total Cell Count: 726 and 320
Fibroblast; [1]
  Population Fragmented Nuclei (%): 12.96% and 7.79%
  Population Healthy Nuclei (%): 60.19% and 75.41%
  Population Hoechst High Intensity Objects (%): 0%
  Population Membrane Permeable-Phenotype (%): 1.54% and 2.72%
  Population Mitochondria Different-Phenotype (%): 7.69% and 10.87%
  Population Mitotic Cells (%): 93.1% and 73.17%
  Population Normal (%): 100%
  Population Pyknosed Nuclei (%): 26.85% and 16.8%
  Population Tubulin-Different-Phenotype (%): 17.69% and 23.91%
  Total Cell Count: 216 and 244
Fibroblast; [2]
  Population Apoptotic (%): 16.33% and 20.48%
  Population Healthy Nuclei (%): 62.09% and 63.64%
  Population Hoechst High Intensity Objects (%): 0% and 0.43%
  Population Membrane Permeable-Phenotype (%): 4.42% and 7.48%
  Population Mitochondria Different-Phenotype (%): 17.7% and 21.09%
  Population Mitotic Cells (%): 83.67% and 79.52%
  Population Normal (%): 100% and 99.57%
  Population Pyknosed Nuclei (%): 26.92% and 35.93%
  Population Tubulin-Different-Phenotype (%): 40.71% and 57.82%
  Total Cell Count: 182 and 232
Fibroblast; [3]
  Population Apoptotic (%): 14.29% and 25.71%
  Population Fragmented Nuclei (%): 11.52% and 3.52%
  Population Healthy Nuclei (%): 72.35% and 81.06%
  Population Hoechst High Intensity Objects (%): 0%
  Population Membrane Permeable-Phenotype (%): 4.46% and 3.8%
  Population Mitochondria Different-Phenotype (%): 8.92% and 15.22%
  Population Mitotic Cells (%): 85.71% and 74.29%
  Population Normal (%): 100%
  Population Pyknosed Nuclei (%): 16.13% and 15.42%
  Population Tubulin-Different-Phenotype (%): 19.75% and 25.54%
  Total Cell Count: 217 and 227
Fibroblast; [4]
  Population Apoptotic (%): 35.29% and 37.66%
  Population Healthy Nuclei (%): 67.43% and 62.44%
  Population Hoechst High Intensity Objects (%): 0%
  Population Membrane Permeable-Phenotype (%): 6.78% and 10.53%
  Population Mitochondria Different-Phenotype (%): 28.81% and 18.05%
  Population Mitotic Cells (%): 64.71% and 62.34%
  Population Normal (%): 100%
  Population Pyknosed Nuclei (%): 19.43% and 36.15%
  Population Tubulin-Different-Phenotype (%): 49.15% and 60.9%
  Total Cell Count: 175 and 213
Fibroblast; [5]
  Population Fragmented Nuclei (%): 11.26% and 5.24%
  Population Healthy Nuclei (%): 79.73% and 81.22%
  Population Hoechst High Intensity Objects (%): 0%
  Population Membrane Permeable-Phenotype (%): 2.26% and 5.91%
  Population Mitochondria Different-Phenotype (%): 7.91% and 2.15%
  Population Mitotic Cells (%): 90% and 64.52%
  Population Normal (%): 100%
  Population Pyknosed Nuclei (%): 9.01% and 13.54%
  Population Tubulin-Different-Phenotype (%): 12.43% and 28.49%
  Total Cell Count: 222 and 229
Fibroblast; [6]
  Population Apoptotic (%): 33.33% and 60.38%
  Population Fragmented Nuclei (%): 10.9% and 1.94%
  Population Healthy Nuclei (%): 75.64% and 63.87%
  Population Hoechst High Intensity Objects (%): 0% and 0.64%
  Population Mitochondria Different-Phenotype (%): 13.56% and 16.16%
  Population Mitotic Cells (%): 66.67% and 39.62%
  Population Normal (%): 100% and 99.36%
  Population Pyknosed Nuclei (%): 13.46% and 34.19%
  Population Tubulin-Different-Phenotype (%): 50.85% and 74.75%
  Total Cell Count: 156
HEK-293T; [1]
  Population Apoptotic (%): 13.38% and 9.73%
  Population Fragmented Nuclei (%): 1.98% and 9.79%
  Population Hoechst High Intensity Objects (%): 0.39% and 0%
  Population Membrane Permeable-Phenotype (%): 1.89% and 0%
  Population Mitotic Cells (%): 86.62% and 90.27%
  Population Normal (%): 99.61% and 100%
  Population Pyknosed Nuclei (%): 56.13% and 79.02%
  Population Tubulin-Different-Phenotype (%): 20.75% and 18.75%
  Total Cell Count: 254 and 143
HEK-293T; [2]
  Population Apoptotic (%): 16.08% and 15.91%
  Population Fragmented Nuclei (%): 4.31% and 3.38%
  Population Hoechst High Intensity Objects (%): 0.48% and 0%
  Population Membrane Permeable-Phenotype (%): 1.75% and 0%
  Population Mitochondria Different-Phenotype (%): 66.67% and 72.73%
  Population Mitotic Cells (%): 83.92% and 84.09%
  Population Normal (%): 99.52% and 100%
  Population Pyknosed Nuclei (%): 68.42% and 89.19%
  Population Tubulin-Different-Phenotype (%): 52.63% and 54.55%
  Total Cell Count: 210 and 148
HEK-293T; [3]
  Population Apoptotic (%): 19.23% and 23.68%
  Population Fragmented Nuclei (%): 1.95% and 4.9%
  Population Hoechst High Intensity Objects (%): 0.97% and 0%
  Population Membrane Permeable-Phenotype (%): 0.74% and 4.55%
  Population Mitochondria Different-Phenotype (%): 37.5% and 22.73%
  Population Mitotic Cells (%): 80.77% and 76.32%
  Population Normal (%): 99.03% and 100%
  Population Pyknosed Nuclei (%): 31.71% and 79.72%
  Population Tubulin-Different-Phenotype (%): 31.25% and 22.73%
  Total Cell Count: 414 and 143
HEK-293T; [4]
  Population Apoptotic (%): 34.45% and 29.91%
  Population Fragmented Nuclei (%): 4.76% and 4%
  Population Healthy Nuclei (%): 43.72% and 18%
  Population Hoechst High Intensity Objects (%): 0%
  Population Membrane Permeable-Phenotype (%): 0.99% and 3.7%
  Population Mitochondria Different-Phenotype (%): 74.26% and 51.85%
  Population Mitotic Cells (%): 65.55% and 70.09%
  Population Normal (%): 100%
  Population Pyknosed Nuclei (%): 51.52% and 78%
  Population Tubulin-Different-Phenotype (%): 81.19% and 40.74%
  Total Cell Count: 231 and 150
HEK-293T; [5]
  Population Apoptotic (%): 9.3% and 24.49%
  Population Fragmented Nuclei (%): 3.3% and 6.21%
  Population Healthy Nuclei (%): 83.82% and 32.92%
  Population Hoechst High Intensity Objects (%): 0.1% and 0%
  Population Membrane Permeable-Phenotype (%): 2.62% and 1.89%
  Population Mitochondria Different-Phenotype (%): 28.13% and 43.4%
  Population Mitotic Cells (%): 90.7% and 75.51%
  Population Normal (%): 99.9% and 100%
HEK-293T; [6]
  Population Apoptotic (%): 20% and 23.23%
  Population Fragmented Nuclei (%): 3.53% and 4.03%
  Population Healthy Nuclei (%): 73.65% and 29.53%
  Population Hoechst High Intensity Objects (%): 0.21% and 0%
  Population Membrane Permeable-Phenotype (%): 1.97% and 0%
  Population Mitochondria Different-Phenotype (%): 64.51% and 56.82%
  Population Mitotic Cells (%): 80% and 76.77%
  Population Normal (%): 99.79% and 100%
  Population Pyknosed Nuclei (%): 22.82% and 66.44%
  Population Tubulin-Different-Phenotype (%): 33.24% and 81.82%
